ABCB1 inh – inhibitors of human ABCB1 transporter, ABCG2 counter-screen | P08183 | CCRF-Adr cells, JC-1 efflux, flow cytometry | inhibition, % at 6.6 µM | 190,000 tested, 0.067% active | AID 1326; in the data active = inhibition above about 40%;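 note: higher value means more JC-1 retained so stronger ABCB1 efflux block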
ABCG2 block – human ABCG2 inhibition, ABCB1 as counter-screen | 190,000 tested, 0.1% active | inhibition, % at 6.6 µM | Q9UNQ0 | IgMXP3 cells, JC-1 efflux, flow cytometry | AID 1325;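 active = inhibition above 80%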
Target sequence (Q9UNQ0 whole entry, looked up): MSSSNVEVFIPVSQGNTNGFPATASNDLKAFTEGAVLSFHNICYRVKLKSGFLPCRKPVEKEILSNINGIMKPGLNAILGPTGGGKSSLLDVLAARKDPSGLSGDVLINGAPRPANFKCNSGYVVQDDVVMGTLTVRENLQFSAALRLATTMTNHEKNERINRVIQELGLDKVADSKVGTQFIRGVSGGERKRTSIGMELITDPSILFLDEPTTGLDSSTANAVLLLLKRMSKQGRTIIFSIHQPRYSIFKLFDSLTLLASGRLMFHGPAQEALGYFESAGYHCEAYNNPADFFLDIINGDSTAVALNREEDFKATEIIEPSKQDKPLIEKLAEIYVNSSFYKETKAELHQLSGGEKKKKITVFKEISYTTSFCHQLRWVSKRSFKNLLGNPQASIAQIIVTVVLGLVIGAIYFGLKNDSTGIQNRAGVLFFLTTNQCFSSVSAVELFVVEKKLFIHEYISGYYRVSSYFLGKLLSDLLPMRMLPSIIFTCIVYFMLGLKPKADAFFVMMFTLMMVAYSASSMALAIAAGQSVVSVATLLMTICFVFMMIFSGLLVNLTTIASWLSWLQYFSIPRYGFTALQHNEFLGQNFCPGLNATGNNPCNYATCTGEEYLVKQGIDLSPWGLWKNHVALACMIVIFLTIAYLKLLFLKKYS
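test system = two drug-resistant human cell lines, ABCG2 and ABCB1 | amount = 3 million cells/mL final, two lines in 1:1 ratio | reagent = JC-1 transporter substrate | doses = one concentration, 6.6 µM final | incubation = 10 min at 25 °C | signal = flow cytometric JC-1 green MFI at 530 nm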
L major viab – reduces viability of Leishmania major promastigotes. inhibition, % at 10 µM. resazurin fluorescence viability. 200,000 tested, 9% active. AID 1063;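 note: promastigotes grown with compound for 44 hours at 28 °C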
GSH fluor – compound fluoresces at 488/530 nm on GSH beads. GSH beads flow cytometry, compound fluorescence 488/530 nm; stronger effect = higher value. fluorescence (KMESF) at 10 µM. 190,000 tested, 0.25% active. AID 1776; in the data active = fluorescence above about 89;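 note: glutathione beads carrying GST-tagged Bcl family fusion proteins plus one bare bead set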
Avidin bead fluor – avidin bead compound fluorescence profile; fluorescence (KMESF) at 10 µM; 220,000 tested, 0.38% active; Avidin beads, compound fluorescence 488/530 nm, flow cytometry; stronger effect = higher value; AID 1775; in the data active = fluorescence above about 47
PKD1 kinase inh – blocks activity of human protein kinase D1; PKD1 kinase fluorescence polarization assay; inhibition, % (test concentration not listed); 200,000 tested, 0.056% active
Each line names hits and unclear results; the compound was inactive in the other large screens. This excerpt belongs to a sample that is enriched for hits. Cut-off read from the data, not from the text of the source, unless noted: active = inhibition above about 50%; inactive = the rest.

CCOc1ccccc1NC(=O)/C=C/c1ccccc1[N+](=O)[O-]	L major viab 78 (no result: ABCB1 inh, ABCG2 block)
COc1ccc2cnn(CCOc3ccccc3)c(=O)c2c1OC	L major viab 86.8
Fc1ccc(-c2nn(-c3ccccc3)cc2CNCc2ccccc2)cc1	L major viab 80.2
CCCCCn1c(=O)c(-c2nc3ccccc3[nH]2)c(O)c2ccccc21	L major viab 56
Clc1ccc2c(N/N=C/c3ccccc3Br)ccnc2c1	L major viab 99
N#CC1=C(N)SC(N)=C(C#N)C1CCc1ccccc1	none
Cc1ccc(C(C(=O)Nc2ccc3c(c2)OCO3)N(C)C(=O)/C=C\c2ccc3c(c2)OCO3)cc1 (centres undefined)	L major viab 87.0
CCCCC1(CC(=O)OCC)C(=O)N(c2ccccc2)N(c2ccccc2)C1=O	none
Cc1ccc(C(=O)N/C(=C\c2ccccc2)C(=O)NCCCn2ccnc2)cc1	none
Cc1ccc(NC(=O)c2cc(Cl)ccc2[N+](=O)[O-])cc1C	none
Cc1nc2cc(-c3ccc(Cl)cc3)nn2c(C)c1CCC(=O)NC(C)c1ccc2c(c1)OCCO2 (centres undefined)	L major viab 98
O=C(/C=C/c1ccc(Cl)c([N+](=O)[O-])c1)Nc1ccc(N2CCCC2)c(Cl)c1	L major viab 79
COCc1cc(C)nc(N/N=C/c2ccc(Cl)c(Cl)c2)c1C#N	L major viab 85.3 (no result: ABCB1 inh)
CC(C)(C)C(=O)Nc1cc(S(=O)(=O)Nc2ccc(Cl)cc2)ccc1Cl	L major viab 76
CCn1c2ccccc2c2cc(NC(=O)CSc3nnc(-c4cccc(Cl)c4)o3)ccc21	L major viab 88.8
CC(=O)N(C(C)=O)n1c(/C=C/c2cccc([N+](=O)[O-])c2)nc2ccccc2c1=O	none
CCOc1ccc(OCC)c(-c2c(=O)n(OCc3ccccc3Br)c3ccccc3[n+]2[O-])c1	L major viab 71
O=C(c1ccc(Cl)cc1)N1CCN(c2ccnc3cc(Cl)ccc23)CC1	L major viab 66.2
O/N=C/c1ccc(OCc2ccccc2)c(Br)c1	L major viab 57.1
Cc1nc(SCC(=O)NNC(=O)c2cccs2)[nH]c(=O)c1C	none
Cc1ccc(/C=N/N2CCN(c3ccccc3)CC2)cc1	none
COc1ccc(C(=O)C2CCCN(Cc3cccc4c3OCO4)C2)cc1OC (centres undefined)	L major viab 77.7
CCOc1ccccc1NC(=O)/C=C/C(N)=O	L major viab 100
CCCCN(C)C1=Nc2cccc3cccc1c23	L major viab 56.9
Cc1cc(Cl)ccc1OCCCC(=O)N1CCCCC1	none
CC(C)(C)OC(=O)NCc1n[nH]c(=S)n1C1CC1	none (no result: ABCB1 inh, ABCG2 block, L major viab, GSH fluor, PKD1 kinase inh)
CC(C)c1ccccc1-n1c(SCC(=O)N2CCN(c3ccccc3)CC2)nnc1-c1cccnc1	L major viab 96.4
O=C(c1ccc(C(F)(F)F)cc1)N1CCC(=O)N(C(COCc2ccccc2)Cc2ccccc2)CC1 (centres undefined)	none
COc1ccc(C2CC3(CC(C)(C)NC(SC)=N3)Oc3cc(O)cc(C)c32)cc1 (centres undefined)	none
Cc1ccc(OCc2nnc(SCC(=O)c3ccccc3)n2-c2ccccc2)cc1	L major viab 100
CCOc1cc(C(N)=O)cc(Br)c1OCc1ccccc1	L major viab 99.9
COc1ccc2c(c1)[nH]c1c(N3CCN(Cc4ccc5c(c4)OCO5)CC3)ncnc12	L major viab 78.3
CC1(C)SCC2C(=O)N3C(CSC3(C)C)C(=O)N21 (centres undefined)	none
CC(C)CC(=O)NC(NC(=S)Nc1cccc2cccnc12)C(Cl)(Cl)Cl (centres undefined)	L major viab 52
OC[C@@H](O)[C@@H](O[C@H]1O[C@H](CO)[C@@H](O)[C@H](O)[C@H]1O)[C@H](O)[C@@H](O)CO	none (no result: ABCB1 inh, L major viab, PKD1 kinase inh)
COc1cc(CNCc2cccs2)ccc1OCC(=O)NC(C)(C)C	L major viab 89
FC(F)(F)Oc1ccc(NC(=S)NCCCN2CCOCC2)cc1	none
C/C(=N\Nc1nc2ccccc2[nH]1)c1ccc2c(c1)OCO2	L major viab 100.5
O=C(C1=C[C@H](C2CCCCC2)C[C@H](OCCCCO)O1)N1CCN(Cc2ccc3c(c2)OCO3)CC1	L major viab 97
Cc1ccccc1Cn1cccc1/C=C1/C(=N)N2C=CSC2=NC1=O	none
Cc1[nH][nH]c(=O)c1C=NCc1ccc(Cl)cc1	none
COCCCN1CCN(C2Cc3ccccc3Sc3ccc(Cl)cc32)CC1 (centres undefined)	L major viab 77.7
Cc1oc2c(CN3CCCC3)c(O)ccc2c(=O)c1-c1ccccc1	none (no result: ABCB1 inh, ABCG2 block)
CCOc1cc(/C=N/NC(=O)CSc2nncn2C)ccc1OCc1ccccc1	none
Cc1ccccc1Nc1nc(N)nc(COC(=O)c2ccc(S(=O)(=O)N(C)C)cc2)n1	L major viab 67
Cn1c(=O)c([N+](=O)[O-])c(NCCc2ccccc2)c2ccccc21	none
O=C(c1ccco1)N1CCN(Cc2nc(Cc3ccccc3)no2)CC1	none
COCCOC(=O)C1=C(C)NC(C)=C(C(=O)OC(C)C)C1c1cccc([N+](=O)[O-])c1 (centres undefined)	L major viab 66.2
COc1ccc2cnn(-c3ccc(C)cc3)c(=O)c2c1OC	none
CCCCNC(=S)N(C)/N=C/c1c(F)cccc1F	none
Cc1ccc(S(=O)(=O)N(C)C)cc1NS(=O)(=O)c1ccc(Cl)s1	L major viab 68.7
C=CCOc1cccc(/C=C2\C(=O)N(Cc3ccc(C)cc3)C(C)=C2C(=O)OC)c1	L major viab 92
Cc1csc2c(N3CCN(C(=O)Nc4ccc(OC(F)(F)F)cc4)CC3)ncnc12	none (no result: ABCB1 inh, ABCG2 block, L major viab, GSH fluor, PKD1 kinase inh)
O=C(CN1CCCCC1)NNc1nc(-c2ccccc2)c2cc(Br)ccc2n1	none (no result: ABCB1 inh, ABCG2 block, L major viab, GSH fluor, PKD1 kinase inh)
Cc1ccccc1CNC1CCCCC1	none
CCCCCCC(C)n1[nH]c(=O)cc1N (centres undefined)	none (no result: ABCB1 inh, ABCG2 block, L major viab, GSH fluor, PKD1 kinase inh)
c1ccc(-c2n[nH]c(-c3ccccc3)c2-c2nc3ccccc3[nH]2)cc1	L major viab 92.1
COc1cccc(/C=N/n2c(N)c(S(=O)(=O)c3cccs3)c3nc4ccccc4nc32)c1OC	none
CC1(C)[C@H]2CC=C(CN3CCC(N4CCC(C(=O)N5CCCC5)CC4)CC3)[C@@H]1C2	L major viab 89.3
CC(=O)Oc1ccc2c(=O)c(Oc3ccccc3)coc2c1OC(C)=O	none
CCOC(=O)C(=Nc1ccc(Cl)cc1)NO	none
CN(C)S(=O)(=O)c1ccc(C(=O)Nc2cc(S(=O)(=O)Nc3ccccc3Cl)ccc2N2CCCCC2)cc1	none
O=C1CC(c2ccco2)Cc2nc(N3CCN(Cc4ccc5c(c4)OCO5)CC3)ncc21 (centres undefined)	L major viab 74.7
